Screening data as filed in PubChem.
Most compounds without a hit are left out; they make up all but 2.3% or so of the library.
PAFAH1B2 inh – blocks human PAF acetylhydrolase 1b catalytic subunit 2; 1.2% of 340,000 active; P68402; AID 492953; recombinant PAFAH1B2, FP-rhodamine activity probe, fluorescence polarization; inhibition, % at 3.39 µM;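 active means inhibition above the mean of all tested compounds plus 3 SD, cut at about 24% in these data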
Target sequence (P68402 whole entry, looked up): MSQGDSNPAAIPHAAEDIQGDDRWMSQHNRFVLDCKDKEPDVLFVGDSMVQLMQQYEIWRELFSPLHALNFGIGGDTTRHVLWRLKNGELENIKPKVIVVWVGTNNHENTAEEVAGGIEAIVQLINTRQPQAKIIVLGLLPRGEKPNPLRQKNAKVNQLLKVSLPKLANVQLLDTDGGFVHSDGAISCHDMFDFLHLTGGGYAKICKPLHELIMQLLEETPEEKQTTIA
TDP2 absorb – TDP2 (human) inhibition, absorbance primary screen. recombinant TDP2, T5PNP hydrolysis, p-nitrophenol absorbance 415 nm. inhibition, % at 12.8 µM. 0.34% of 370,000 active. AID 720702;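 active means inhibition above the mean of all tested compounds plus 3 SD, set per campaign, cut at about 25% in these data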
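Evaluation: % inhibition relative to enzyme-containing and enzyme-free wells. Material: recombinant human TDP2. Benchmarks: enzyme-free and DMSO wells. Timing: enzyme reaction with compound for 2 h at 37 °C. Compound dosing: 12.8 µM only. Measured by: p-Nitrophenol epi absorbance. Reagent: T5PNP substrate at 5 mM, a TopII-DNA adduct mimic. Replication: single well per compound.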
PAFAH1B3 FP inh – blocks human PAF acetylhydrolase 1B catalytic subunit 3 | recombinant PAFAH1B3, FP-rhodamine probe, fluorescence polarization | inhibition, % at 3.39 µM | 0.28% of 340,000 active;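 active means inhibition above the screen-wide average of all tested compounds plus 3 SD, cut at about 25% in these data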
Target sequence (Q15102 whole entry, looked up): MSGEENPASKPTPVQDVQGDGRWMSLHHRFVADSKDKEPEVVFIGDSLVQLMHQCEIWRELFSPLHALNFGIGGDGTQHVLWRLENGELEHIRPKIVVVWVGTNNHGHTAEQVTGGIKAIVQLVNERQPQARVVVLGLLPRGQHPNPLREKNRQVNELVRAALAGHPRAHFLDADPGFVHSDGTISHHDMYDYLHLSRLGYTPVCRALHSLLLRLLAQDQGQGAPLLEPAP
Apaf-1 inh – blocks human Apaf-1 apoptosome activity; reconstituted apoptosome caspase-3 activity, DEVD-Rh110 fluorescence; inhibition, % at 20 µM; 0.71% of 330,000 active; AID 489030; active means inhibition of at least 40% at 20 µM
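Material: biochemical Apaf-1 apoptosome reconstitution. Medium: Hepes buffer, pH 7.5. Also added: cytochrome c activation, bis-DEVD rhodamine 110 substrate. Timing: 30 min compound preincubation, 50 min activation, room temperature. Measured by: rhodamine 110 fluorescence at Ex 480/Em 540 nm.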
PAFAH2 FP inh – inhibitors of human PAFAH2; recombinant PAFAH2, FP-rhodamine activity probe, fluorescence polarization; inhibition, % at 3.39 µM; 0.99% of 340,000 active; Q99487;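 active means inhibition above the mean over all tested compounds plus 3 SD, cut at about 30% in these data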;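 further: inhibitors block probe labeling of enzyme so polarization drops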
Apaf-1 inh conf – Apaf-1 inhibition, single-dose confirmed; shares compounds with Apaf-1 inh; reconstituted apoptosome, caspase-3 DEVD-Rh110 fluorescence; inhibition, % at 20 µM; 25% of 1,800 active; AID 504614;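 active means mean inhibition of at least 40% at 20 µM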
Rh110 interf inh – Rh110 signal interference in Apaf-1 inhibitor counter-screen | shares compounds with Apaf-1 inh | Rh110 fluorescence interference, quenched caspase reaction | activation (fluorescence interference), % at 20 µM | 1,800 tested, under 10 active | AID 504615;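 active means signal rise of 40% or more at 20 µM, treated as a fluorescence artifact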
Fluor interf inh – Apaf-1 inhibitor counter-screen fluorescence artifact | IC50, µM | fluorescence interference counterscreen, Apaf-1 assay format | shares compounds with Apaf-1 inh | 460 tested, under 10 active; call rule not given here
Numbers stand for hits; 0 = inactive; - = no result shown.

SMILES | PAFAH1B2 inh | TDP2 absorb | PAFAH1B3 FP inh | Apaf-1 inh | PAFAH2 FP inh | Apaf-1 inh conf | Rh110 interf inh | others
CCN(CC)CCN(C(=O)c1ccc2c(c1)CCCC2)c1nc2ccc(OC)cc2s1 | 0 | 0 | 0 | 61 | 0 | 0 | 0
CCN(CC)CCOC(=O)c1ccc(N/C=C(/C#N)c2nc(-c3cc4ccccc4oc3=O)cs2)cc1 | 0 | 0 | 0 | 54 | 0 | 61 | 0 | Fluor interf inh=0
O=[N+]([O-])c1ccccc1-c1ccc(C(=S)N2CCCC2)o1 | 0 | 0 | 0 | 47 | 0 | 0 | 0 | Fluor interf inh=0
Oc1cccc2c(NC(=S)Nc3ccc(OC(F)F)cc3)cccc12 | 0 | 0 | 0 | 65 | 0 | 0 | 0
CCCCCc1cc(=O)oc2c(C(CCN3CCCC(C)C3)c3ccc(N(C)C)cc3)c(OC)cc(OC)c12 (stereo unspecified) | 0 | - | 0 | 68 | 0 | 0 | 0
COc1ccc(-c2cc(-c3nnc(SCC(=O)Nc4ccccc4-c4ccccc4)n3N)[nH]n2)cc1 | - | 0 | - | - | - | - | -
CC1=CC(=C(C#N)c2nc3ccccc3s2)C=C(C)N1c1ccc(F)cc1 | 0 | 0 | 0 | 45 | 0 | 0 | 0
COc1cc(NC(=O)CSCc2ccc(Cl)cc2Cl)c(C(=O)O)cc1OC | 0 | 0 | 0 | 0 | 0 | - | -
CCN(CC)CCOC(=O)c1ccc(N/C=C(/C#N)c2nc(-c3ccc4c(c3)OCO4)cs2)cc1 | 0 | 0 | 0 | 60 | 0 | 63 | 0 | Fluor interf inh=0
C=CCN1C(=O)[C@H](CC(=O)NCC2CCCCC2)[C@@]2(C(=O)OCC)CCCC=C12 | - | 0 | - | - | - | - | -
CCOC(=O)C1CCCN(S(=O)(=O)c2ccc(S(=O)(=O)N3CCCC3)cc2)C1 (stereo unspecified) | 0 | 0 | 0 | 0 | 0 | - | -
CCOC(=O)c1ccc2c(c1)n(CC)c(/C=C/N(C)c1ccccc1)[n+]2CC | 0 | 0 | 0 | 0 | 0 | - | -
C=CCn1c(N)c(C(=O)Nc2ccccc2)c2nc3ccccc3nc21 | 0 | 0 | 0 | 67.4 | 0 | 0 | 0
COC(=O)C1=C(C)N(Cc2cccc(C(F)(F)F)c2)C(=NCc2cc(OC)c(OC)c(OC)c2)NC1c1cccc(F)c1 (stereo unspecified) | - | 0 | - | - | - | - | -
COc1cc(OC)c2c(-c3ccccc3)cc(=O)oc2c1C(CCN1CCOCC1)c1ccc(N(C)C)cc1 (stereo unspecified) | 0 | 0 | 0 | 52 | 0 | 0 | 0
CCn1c(SCc2ccc(C(C)(C)C)cc2)nnc1-c1ccc(C(C)(C)C)cc1 | - | 0 | - | - | - | - | -
COc1cc(OC)c2c(-c3ccccc3)cc(=O)oc2c1C(CC(=O)N1CCCC1)c1ccc2c(c1)OCO2 (stereo unspecified) | 0 | 0 | 0 | 0 | 0 | - | -
O=C(OCc1cn(Cc2ccc(F)cc2F)nn1)N1CCCC1 | - | 0 | - | - | - | - | -
CCC(CO)Oc1cc(NCc2cccc(C(F)(F)F)c2)c2ncn(C(C)C)c2c1 (stereo unspecified) | 0 | 0 | 0 | 41 | 0 | 0 | 0
CCN(c1ccccc1)S(=O)(=O)c1ccc(Cl)c(NC(=O)CN2CCN(C)CC2)c1 | 0 | 0 | 0 | 52 | 0 | 0 | 0
Cc1ccc([C@H](C)NC(=O)C2=C(N)N(S(=O)(=O)c3ccc(C)cc3)C(C(=O)c3ccccc3)C2c2ccccc2Cl)cc1 (stereo partly specified) | - | 0 | - | - | - | - | -
C/C(=N/NC(=O)c1ccc(-c2ccccc2)cc1)c1cc(O)cc(O)c1 | 0 | 0 | 0 | 0 | 0 | - | -
COc1cc(OC)c2c(-c3ccccc3)cc(=O)oc2c1C(CCN1CCCC(C)C1)c1ccc2c(c1)OCO2 (stereo unspecified) | 0 | 0 | 0 | 56 | 0 | 0 | 0
COC(=O)C1CN(Cc2ccc(F)cc2)CCS(=O)(=O)N1Cc1ccc(C)cc1 (stereo unspecified) | - | 0 | - | - | - | - | -
CCC(CO)Oc1cc(NCc2cccc(C)c2)c2ncn(C(C)C)c2c1 (stereo unspecified) | 0 | 0 | 0 | 54 | 0 | 0 | 0
SMILES | PAFAH1B2 inh | TDP2 absorb | PAFAH1B3 FP inh | Apaf-1 inh | PAFAH2 FP inh | Apaf-1 inh conf | Rh110 interf inh | others
COc1ccc(CNS(=O)(=O)CC2NCCc3ccccc32)cc1 (stereo unspecified) | - | 0 | - | - | - | - | -
Cc1ccc2c(c1)c1ccc3c(c1n2C)C(=O)C=CC3=O | 0 | 0 | 0 | 56.5 | 0 | 40.4 | 0 | Fluor interf inh=0
CC1=NN(c2ccccc2)C(=O)/C1=C\c1cc(C)n(-c2ccccc2)c1C | 0 | 0 | 0 | 0 | 0 | - | -
Cc1cc(O)c2c(c1O)C(=O)[C@]13C(=C2O)C(=O)[C@@H]2[C@@H](O)[C@H]1[C@@H]1[C@H](O)[C@H]3C(=O)C3=C(O)c4c(O)cc(C)c(O)c4C(=O)[C@]312 | 0 | - | 37.0 | 68.5 | 43.2 | 58.6 | 0 | Fluor interf inh=0
CCN(CC)CCOC(=O)c1ccc(NC(=O)CCCN2C(=O)S/C(=C/c3ccc(OC)cc3)C2=S)cc1 | 0 | - | 0 | 44 | 0 | 0 | 0
COC(=O)c1cccc(Cn2ccc3ccc(-c4ccc5ccn(C(=O)c6ccc(C)cc6)c5c4)cc32)c1 | - | 0 | - | - | - | - | -
